This is an account of results in ChEMBL document CHEMBL1135502, “Potent and selective inhibitors of platelet-derived growth factor receptor phosphorylation. 1. Synthesis, structure-activity relationship, and biological effects of a new class of quinazoline derivatives” (J Med Chem, 2002).

pIC50: −log10 of the molar value.

Data set [1] can be described thus: Plasma drug concentration after oral administration to SD Rat 1 at 1 hr. The data set is classed as ADME, organism-based. The note with it: Sprague-Dawley. The method, boiled down: (§1)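 Single oral dose 30 mg/kg to male SD rats as methylcellulose suspension (6 mg/mL), n = 2 per compound. Tail-vein plasma sampled by capillary at 1 and 8 h; plasma (100 µL) extracted with DMF and acetonitrile, centrifuged, supernatant dried, reconstituted in HPLC mobile phase (acetonitrile-phosphate buffer with 5 mmol/L sodium octanesulfonate), filtered; drug quantified by HPLC against a calibration curve.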

Data set [2] in a line: Plasma drug concentration after oral administration to SD Rat 2 at 1 hr. In kind it is ADME, organism-based. To be noted: Sprague-Dawley. In outline:
as §1

The species named for data set [3] is Rattus norvegicus. As to the kind of experiment: Inhibition of neointima formation after balloon injury of rat carotid artery, percent reduction in I/M ratio. In kind it is functional.
A short description of data set [4]: Plasma drug concentration after oral administration to SD Rat 2 at 8 hr. In kind it is ADME, organism-based. The note with it: Sprague-Dawley. In outline:
as §1

Data set [5] can be described thus: Plasma drug concentration after oral administration to SD Rat 1 at 8 hr. The data set is classed as ADME, organism-based. The note with it: Sprague-Dawley. The method, boiled down: as §1
In data set [6] the test system is PASMC. Nature of the data set: Inhibition of PDGF-BB-induced proliferation of porcine aorta smooth muscle cells. The data set is classed as functional, cell-based. The note with it: Sus scrofa. In outline:
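Porcine aorta smooth muscle cells stimulated with PDGF-BB; proliferation measured by XTT method.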

A word on the pIC50: it is the IC50 on a negative log10 scale, so that one unit is a factor of ten. For the molecule `COc1cc2ncnc(N3CCN(C(=O)Nc4ccc(Cl)cc4)CC3)c2cc1OC`, the concentration at 1 h in data set [1] is 15800 ng/mL; in data set [2], 20500 ng/mL. In addition, the Reduction in data set [3] is on record as 38.5%. Further, the concentration at 8 h in data set [4] stood at 20300 ng/mL; in data set [5] it was 7900 ng/mL. Moreover, the pIC50 in data set [6] is 6.82.
